In ChEMBL document CHEMBL1157836, “Dibenzocyclooctadiene lignans from Schisandra wilsoniana and their anti-HIV-1 activities” (J Nat Prod, 2010):
In brackets after ≈: the same amount, converted by molar mass.

Legend:
[1] = test system: Human immunodeficiency virus 1; experiment: Antiviral activity against HIV1 infected in human C8166 cells assessed as inhibition of virus-induced cytopathic effect; type: functional, organism-based; conditions: Human immunodeficiency virus 1, C8166
Outline: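 HIV-1 cytopathic-effect inhibition assay in C8166 cells, giving EC50. AZT served as the positive control. Cytotoxicity was determined in parallel.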

[2] = Cytotoxicity against human C8166 cells by MTT assay; type: cell-based
Outline: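 C8166 cells were tested by MTT assay alongside the anti-HIV-1 determination, giving CC50. AZT served as the positive control.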

[3] = Therapeutic index, ratio of CC50 for C8166 cells to EC50 for HIV1; type: cell-based; conditions: human, read-out: TI
Outline: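 TI was calculated as CC50 over EC50. CC50 came from the MTT assay on C8166 cells; EC50 came from HIV-1 cytopathic-effect inhibition in C8166 cells, run in parallel.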

| EC50 [1] [µg/mL] | Compound | CC50 [2] [µg/mL] | selectivity ratio [3] |
| --- | --- | --- | --- |
| 5 (≈ 13.4 µM) | COc1cc2c(c(O)c1O)-c1c(cc(OC)c(OC)c1O)C[C@@H](C)[C@@H](C)C2 [MARLIGNAN C] | 65.6 (≈ 175 µM) | 13.2 |
| 2.6 (≈ 6.46 µM) | COc1c(O)cc2c(c1OC)-c1c(cc(O)c(OC)c1OC)C(=O)[C@@H](C)[C@@H](C)C2 [MARLIGNAN H] | 46.5 (≈ 116 µM) | 17.6 |
| 1.9 (≈ 4.7 µM) | COc1cc2c(c(OC)c1OC)-c1c(cc(O)c(OC)c1O)C[C@H](C)[C@@](C)(O)C2 [MARLIGNAN K] | 14.8 (≈ 36.6 µM) | 7.7 |
| 2.9 (≈ 6.11 µM) | COc1cc2c(c(OC)c1OC)-c1c(cc(OC)c(OC)c1OC)[C@H](OC(C)=O)[C@@H](C)[C@@H](C)C2 [MARLIGNAN I] | 13.5 (≈ 28.4 µM) | 4.6 |
| 1.6 (≈ 3.58 µM) | COc1c(O)cc2c(c1OC)-c1c(cc(O)c(OC)c1OC)[C@H](OC(C)=O)[C@@H](C)[C@@H](C)C2 [MARLIGNAN E] | 13.7 (≈ 30.7 µM) | 8.7 |
| 2.1 (≈ 4.13 µM) | COc1c(O)cc2c(c1OC)-c1c(cc(O)c(OC)c1OC)[C@H](OC(=O)c1ccccc1)[C@@H](C)[C@@H](C)C2 | 14.2 (≈ 27.9 µM) | 6.7 |
| 5.1 (≈ 13.6 µM) | COc1cc2c(c(O)c1OC)-c1c(cc(O)c(OC)c1O)C[C@@H](C)[C@@H](C)C2 [MARLIGNAN B] | 43.4 (≈ 116 µM) | 8.4 |
| 1.4 (≈ 3.46 µM) | COc1c(O)cc2c(c1OC)-c1c(cc(O)c(OC)c1OC)C[C@](C)(O)[C@@H](C)C2 [MARLIGNAN L] | 22.6 (≈ 55.9 µM) | 16.4 |
| 1.4 (≈ 3.35 µM) | COc1c(O)cc2c(c1OC)-c1c(cc(O)c(OC)c1OC)[C@H](OC)[C@@H](C)[C@@H](C)C2 [MARLIGNAN F] | 21.4 (≈ 51.1 µM) | 15.6 |
| 2.6 (≈ 6.94 µM) | COc1c(O)cc2c(c1O)-c1c(cc(O)c(OC)c1OC)C[C@@H](C)[C@@H](C)C2 [MARLIGNAN A] | 15.8 (≈ 42.2 µM) | 6 |
| 2.5 (≈ 6.18 µM) | COc1c(O)cc2c(c1OC)-c1c(cc(O)c(OC)c1OC)[C@H](O)[C@@H](C)[C@@H](C)C2 [MARLIGNAN D] | 14.2 (≈ 35.1 µM) | 5.7 |
| 1.9 (≈ 4.13 µM) | CCO[C@H]1c2cc(OC)c(OC)c(OC)c2-c2c(cc(OC)c(OC)c2OC)C[C@H](C)[C@@H]1C [MARLIGNAN J] | 17.2 (≈ 37.3 µM) | 9.3 |
